Experiments:
[1] = tested on: Rattus norvegicus; test: Evaluated for the antiinflammatory activity in the 5-h Evans Blue-Carrageenan induced pleural effusion assay at the dose of 20 mg/kg (p.o.); assay type: functional; details: route oral
Method in brief: (§1)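 Six fasted male rats per group received compound orally by gavage (10 mL/kg) in vehicle containing 0.5% Tween 80. Pleural effusion was induced by intrapleural injection of 5 mL 0.075% Evans blue–0.5% carrageenan type 7 and measured after 5 h. Results are given as percent change in pleural fluid volume versus a concurrent control group, with indomethacin 4.0 mg/kg as standard.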

[2] = tested on: Rattus norvegicus; test: Evaluated for the antiinflammatory activity in the 5-h Evans Blue-Carrageenan induced pleural effusion assay at the dose of 4.0 mg/kg (p.o.); assay type: functional; details: route oral; method in brief: as §1
[3] = tested on: Rattus norvegicus; test: Percent change of the antiinflammatory activity in the 5-h Evans Blue-Carrageenan induced pleural effusion assay at the dose of 4.0 mg/kg (p.o.); assay type: functional; details: route oral; method in brief: as §1
[4] = tested on: Rattus norvegicus; test: Percent change of the antiinflammatory activity in the 5-h Evans Blue-Carrageenan induced pleural effusion assay at the dose of 20 mg/kg (p.o.); assay type: functional; details: route oral; method in brief: as §1
[5] = target: T1, Cyclooxygenase (Bos taurus, UniProt O62664+O62698); test: Evaluated for the inhibition of Prostaglandin synthetase obtained from bovine seminal vesicles at the dose of 20 mg/kg (p.o.); design: dose 20 mg/kg, route oral
T1 sequence (O62664 whole entry): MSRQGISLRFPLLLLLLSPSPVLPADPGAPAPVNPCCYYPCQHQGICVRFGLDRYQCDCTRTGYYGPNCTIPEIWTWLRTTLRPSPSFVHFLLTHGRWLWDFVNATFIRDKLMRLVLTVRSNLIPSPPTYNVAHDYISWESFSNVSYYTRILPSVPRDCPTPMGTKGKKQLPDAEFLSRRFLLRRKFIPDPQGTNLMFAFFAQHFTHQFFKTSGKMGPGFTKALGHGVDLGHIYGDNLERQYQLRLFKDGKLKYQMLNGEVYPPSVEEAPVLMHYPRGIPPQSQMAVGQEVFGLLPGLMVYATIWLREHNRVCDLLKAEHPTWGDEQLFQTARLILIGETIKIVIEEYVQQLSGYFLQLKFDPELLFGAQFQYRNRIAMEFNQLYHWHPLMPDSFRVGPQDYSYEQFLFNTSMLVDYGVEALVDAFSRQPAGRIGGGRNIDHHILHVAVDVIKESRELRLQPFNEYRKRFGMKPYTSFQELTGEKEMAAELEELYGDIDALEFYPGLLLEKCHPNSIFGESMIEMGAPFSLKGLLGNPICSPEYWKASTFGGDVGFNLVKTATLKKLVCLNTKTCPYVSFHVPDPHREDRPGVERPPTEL
T1 sequence (O62698 whole entry): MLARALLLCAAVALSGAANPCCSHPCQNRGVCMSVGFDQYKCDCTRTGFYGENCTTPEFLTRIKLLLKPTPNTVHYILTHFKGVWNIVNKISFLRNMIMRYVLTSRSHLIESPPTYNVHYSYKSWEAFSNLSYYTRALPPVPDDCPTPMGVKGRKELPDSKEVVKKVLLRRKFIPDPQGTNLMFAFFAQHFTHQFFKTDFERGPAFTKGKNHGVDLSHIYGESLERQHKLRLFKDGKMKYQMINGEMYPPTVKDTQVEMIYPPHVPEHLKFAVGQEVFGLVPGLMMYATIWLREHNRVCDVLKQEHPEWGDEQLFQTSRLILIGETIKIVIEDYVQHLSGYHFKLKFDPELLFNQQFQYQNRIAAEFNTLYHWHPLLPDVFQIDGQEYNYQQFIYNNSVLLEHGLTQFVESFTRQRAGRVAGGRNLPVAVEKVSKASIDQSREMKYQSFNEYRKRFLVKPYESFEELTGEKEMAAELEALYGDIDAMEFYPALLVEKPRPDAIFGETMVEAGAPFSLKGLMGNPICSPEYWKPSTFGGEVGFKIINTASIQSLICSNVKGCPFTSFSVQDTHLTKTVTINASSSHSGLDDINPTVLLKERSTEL
Method in brief: (§2)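 Cyclooxygenase-containing enzyme was a lyophilized 600g supernatant of bovine seminal vesicle homogenate in 0.05 M phosphate, pH 7.8. The assay used 0.1 M phosphate pH 7.8 with epinephrine and enzyme, and drug stocks of 3×10^-1 to 3×10^-6 M. After 3 min at 30 °C, arachidonic acid was added. Activity was taken as substrate minus basal O2-uptake rate, run in triplicate, and IC50 came from regression on log concentration.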

[6] = tested on: Rattus norvegicus; test: Evaluated for the antiinflammatory activity in the 5-h Evans Blue-Carrageenan induced pleural effusion assay at the dose of 100 mg/kg (p.o.); assay type: functional; details: route oral; method in brief: as §1
[7] = target: T1, Cyclooxygenase; test: Evaluated for the inhibition of Prostaglandin synthetase obtained from bovine seminal vesicles at the dose of 100 mg/kg (p.o.); design: dose 100 mg/kg, route oral; method in brief: as §2
[8] = tested on: Rattus norvegicus; test: Percent change of the antiinflammatory activity in the 5-h Evans Blue-Carrageenan induced pleural effusion assay at the dose of 100 mg/kg (p.o.); assay type: functional; details: route oral; method in brief: as §1
[9] = tested on: Rattus norvegicus; test: Persent change of the antiinflammatory activity in the 5-h Evans Blue-Carrageenan induced pleural effusion assay at the dose of 4.0 mg/kg (p.o.); assay type: functional; details: route oral; method in brief: as §1
[10] = target: T1, Cyclooxygenase; test: Evaluated for the inhibition of Prostaglandin synthetase obtained from bovine seminal vesicles at the dose of 4 mg/kg p.o.; design: dose 4 mg/kg, route oral; method in brief: as §2
[11] = tested on: Rattus norvegicus; test: Percent activity in the 5-h Evans Blue-Carrageenan induced pleural effusion assay at the dose of 100 mg/kg (p.o.); assay type: functional; details: route oral; method in brief: as §1
[12] = tested on: Rattus norvegicus; test: Percent activity in the 5-h Evans Blue-Carrageenan induced pleural effusion assay at the dose of 20 mg/kg (p.o.); assay type: functional; details: route oral; method in brief: as §1
[13] = tested on: Rattus norvegicus; test: Persent change of the antiinflammatory activity in the 5-h Evans Blue-Carrageenan induced pleural effusion assay at the dose of 20 mg/kg (p.o.); assay type: functional; details: route oral; method in brief: as §1
[14] = tested on: Rattus norvegicus; test: Percent activity in the 5-h Evans Blue-Carrageenan induced pleural effusion assay at the dose of 0.16 mg/kg (p.o.); assay type: functional; details: route oral; method in brief: as §1
[15] = tested on: Rattus norvegicus; test: Evaluated for the antiinflammatory activity in the 5-h Evans Blue-Carrageenan induced pleural effusion assay at the dose of 0.16 mg/kg (p.o.); assay type: functional; details: route oral; method in brief: as §1
[16] = tested on: Rattus norvegicus; test: Evaluated for the antiinflammatory activity in the 5-h Evans Blue-Carrageenan induced pleural effusion assay at the dose of 0.8 mg/kg (p.o.); assay type: functional; details: route oral; method in brief: as §1
[17] = target: T1, Cyclooxygenase; test: Evaluated for the inhibition of prostaglandin synthetase obtained from bovine seminal vesicles at the dose of 4.0 mg/kg (p.o.); design: dose 4 mg/kg, route oral
[18] = tested on: Rattus norvegicus; test: Percent change of the antiinflammatory activity in the 5-h Evans Blue-Carrageenan induced pleural effusion assay at the dose of 0.8 mg/kg (p.o.); assay type: functional; details: route oral; method in brief: as §1
[19] = tested on: Rattus norvegicus; test: Percent activity in the 5-h Evans Blue-Carrageenan induced pleural effusion assay at the dose of 4.0 mg/kg (p.o.); assay type: functional; details: route oral; method in brief: as §1
[20] = tested on: Rattus norvegicus; test: Persent change of the antiinflammatory activity in the 5-h Evans Blue-Carrageenan induced pleural effusion assay at the dose of 0.8 mg/kg (p.o.); assay type: functional; details: route oral; method in brief: as §1
[21] = tested on: Rattus norvegicus; test: Persent change of the antiinflammatory activity in the 5-h Evans Blue-Carrageenan induced pleural effusion assay at the dose of 0.16 mg/kg (p.o.); assay type: functional; details: route oral; method in brief: as §1

SMILES	Pleural fluid [1]	Pleural fluid [2]	Change [3]	Change [4]	IC50 [5]	Change [9]	also measured
CC(C(=O)[O-])c1ccc(-c2ccccc2)cc1.[Na+] (centres undefined)	2.9 mL	3.4 mL	-42%	-52%	12 µM	–	–
O=C([O-])Cc1cccc(C(=O)c2ccccc2)c1Cl.[Na+]	–	–	–	–	–	–	Pleural fluid [6]: 5.7 mL; IC50 [7]: > 100 µM; Change [8]: -8%
CC(C(=O)[O-])c1cccc(C(=O)c2ccccc2)c1N.[Na+] (centres undefined)	–	6 mL	-4%	–	–	–	Pleural fluid [6]: 3.4 mL; IC50 [7]: 1 µM; Change [8]: -38%
O=C([O-])Cc1cccc(C(=O)c2ccccc2)c1.[Na+]	–	5.9 mL	–	–	–	-7%	IC50 [10]: 40 µM
CN(C)c1c(CC(=O)[O-])cccc1C(=O)c1ccccc1.[Na+]	5.2 mL	5.9 mL	-5%	–	–	–	Pleural fluid [6]: 3.9 mL; IC50 [7]: > 1000 µM; Change [11]: -36%; Change [12]: -16%
Nc1cc(-c2ccccc2)ccc1CC(=O)[O-].[Na+]	3.9 mL	5.4 mL	-9%	-34%	170 µM	–	–
O=C([O-])Cc1ccc(-c2ccccc2)cc1.[Na+]	3.9 mL	4.7 mL	-21%	-35%	420 µM	–	–
Nc1c(CC(=O)[O-])cccc1Oc1ccccc1.[Na+]	5.1 mL	5.7 mL	4%	-7%	420 µM	–	–
O=C([O-])Cc1cccc(Oc2ccccc2)c1.[Na+]	4.9 mL	5.1 mL	–	–	> 1000 µM	-7%	Change [13]: -11%
Nc1c(CC(=O)[O-])cccc1C(=O)c1ccccc1.[Na+] [AMFENAC SODIUM]	–	4.5 mL	-25%	–	–	–	Change [14]: -15%; Pleural fluid [15]: 5.1 mL; Pleural fluid [16]: 5 mL; IC50 [17]: 0.2 µM; Change [18]: -17%
CC(C(=O)[O-])c1cccc(Oc2ccccc2)c1.[Na+] (centres undefined) [FENOPROFEN SODIUM]	3.9 mL	5.2 mL	–	-29%	98 µM	–	Change [19]: -6%
COc1ccc2c(c1)c(CC(=O)O)c(C)n2C(=O)c1ccc(Cl)cc1 [INDOMETHACIN]	–	4 mL	–	–	–	-28%	–
CC(C(=O)[O-])c1cccc(C(=O)c2ccccc2)c1.[Na+] (centres undefined) [KETOPROFEN SODIUM]	–	3.6 mL	–	–	–	-41%	IC50 [10]: 3.4 µM; Change [20]: -24%; Pleural fluid [15]: 5.8 mL; Pleural fluid [16]: 4.6 mL; Change [21]: -4%

From ChEMBL document CHEMBL1122044, “Antiinflammatory agents. 2. Syntheses and antiinflammatory activity of substituted 2-aminophenylacetic acid derivatives” (J Med Chem, 1982)
